From ChEMBL document CHEMBL2202955, “Identification of Potent, Selective, Cell-Active Inhibitors of the Histone Lysine Methyltransferase EZH2” (ACS Med Chem Lett, 2012) come the findings set out here.

Test [1] has as its target Histone-lysine N-methyltransferase EZH2 (Homo sapiens, UniProt Q15910). The test can be described thus: Inhibition of EZH2-mediated nuclear H3K27 methylation in human HCC1806 cells after 72 hrs by immunofluorescence analysis. It counts as cell-based. The method, boiled down: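 HCC1806 breast cancer cells were exposed to compound for 72 h. Nuclear H3K27me3 was quantified by an immunofluorescence imaging assay and normalized to total H3. Values are the mean of at least three independent replicates.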

Test [2] has as its target EZH2/SUZ12/EED/RBBP7/RBBP4. The test can be described thus: Inhibition of PRC2 complex of FLAG-EZH2, EED, SUZ12, AEBP2 and RbAp48 using histone H3 peptide (21 to 44) as substrate and [3H]SAM after 30 mins. The class given is protein-complex assay. As to conditions: read-out: Ki(app).

Histone-lysine N-methyltransferase EZH2, sequence (Q15910 whole entry): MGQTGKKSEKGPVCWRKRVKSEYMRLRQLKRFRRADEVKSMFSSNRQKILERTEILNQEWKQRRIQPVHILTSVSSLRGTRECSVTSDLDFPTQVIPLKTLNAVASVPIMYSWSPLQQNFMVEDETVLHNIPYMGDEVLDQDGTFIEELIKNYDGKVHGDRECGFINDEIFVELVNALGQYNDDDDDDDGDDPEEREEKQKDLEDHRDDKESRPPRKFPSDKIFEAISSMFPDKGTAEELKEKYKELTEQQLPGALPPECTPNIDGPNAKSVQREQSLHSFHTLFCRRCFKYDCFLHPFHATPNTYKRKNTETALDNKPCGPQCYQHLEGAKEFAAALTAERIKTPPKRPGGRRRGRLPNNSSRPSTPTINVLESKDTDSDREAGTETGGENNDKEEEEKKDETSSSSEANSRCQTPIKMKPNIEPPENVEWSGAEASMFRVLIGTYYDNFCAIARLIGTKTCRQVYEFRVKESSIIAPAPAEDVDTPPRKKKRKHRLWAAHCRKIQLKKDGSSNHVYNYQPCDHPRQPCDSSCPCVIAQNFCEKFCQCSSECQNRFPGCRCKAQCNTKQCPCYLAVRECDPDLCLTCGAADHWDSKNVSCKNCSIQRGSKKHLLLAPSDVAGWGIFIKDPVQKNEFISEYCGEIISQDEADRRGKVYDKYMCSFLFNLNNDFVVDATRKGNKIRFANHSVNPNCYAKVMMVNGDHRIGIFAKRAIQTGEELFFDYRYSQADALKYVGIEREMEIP

For `Cc1cc(C)c(CNC(=O)c2cc(-c3ccnc(N4CCN(C)CC4)c3)cc3c2cnn3C(C)C)c(=O)[nH]1`, in test [1], the IC50 came out at 2000 nM. For the same compound, in test [2], the Ki is 14 nM.

Take `Cc1cc(C)c(CNC(=O)c2cc(C3CC3)cc3c2cnn3C(C)C)c(=O)[nH]1`: the IC50 in test [1] came to 2510 nM. Moreover, the Ki in test [2] is 74 nM.
